Data from ChEMBL document CHEMBL4840309, “Nanomolar inhibition of human OGA by 2-acetamido-2-deoxy-d-glucono-1,5-lactone semicarbazone derivatives” (Eur J Med Chem, 2021).

Columns and labels:
[1] = target: T1, HEXA/HEXB (Bos taurus, UniProt Q0V8R6+H7BWW2); assay: Competitive inhibition of cow HexA/HexB (unknown origin) using pNP-GlcNAc as substrate assessed as inhibition constant by measuring liberation of nitrophenol preincubated with enzyme followed by substrate addition by Dixon plot analysis; format: protein
T1 sequence (Q0V8R6 whole entry): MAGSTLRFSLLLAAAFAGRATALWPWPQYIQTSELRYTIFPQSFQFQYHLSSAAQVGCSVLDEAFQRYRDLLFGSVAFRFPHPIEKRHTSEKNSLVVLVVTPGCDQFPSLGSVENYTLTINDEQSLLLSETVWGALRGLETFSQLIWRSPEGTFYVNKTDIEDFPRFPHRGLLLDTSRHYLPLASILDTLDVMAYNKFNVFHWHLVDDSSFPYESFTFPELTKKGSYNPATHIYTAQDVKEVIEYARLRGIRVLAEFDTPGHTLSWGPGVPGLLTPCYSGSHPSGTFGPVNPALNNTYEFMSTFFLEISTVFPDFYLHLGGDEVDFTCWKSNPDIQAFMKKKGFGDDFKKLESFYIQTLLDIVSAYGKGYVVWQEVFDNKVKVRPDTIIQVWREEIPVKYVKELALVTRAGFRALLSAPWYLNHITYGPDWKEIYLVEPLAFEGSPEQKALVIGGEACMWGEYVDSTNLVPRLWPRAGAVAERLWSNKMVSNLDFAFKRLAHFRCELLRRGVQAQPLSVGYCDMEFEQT
T1 sequence (H7BWW2 whole entry): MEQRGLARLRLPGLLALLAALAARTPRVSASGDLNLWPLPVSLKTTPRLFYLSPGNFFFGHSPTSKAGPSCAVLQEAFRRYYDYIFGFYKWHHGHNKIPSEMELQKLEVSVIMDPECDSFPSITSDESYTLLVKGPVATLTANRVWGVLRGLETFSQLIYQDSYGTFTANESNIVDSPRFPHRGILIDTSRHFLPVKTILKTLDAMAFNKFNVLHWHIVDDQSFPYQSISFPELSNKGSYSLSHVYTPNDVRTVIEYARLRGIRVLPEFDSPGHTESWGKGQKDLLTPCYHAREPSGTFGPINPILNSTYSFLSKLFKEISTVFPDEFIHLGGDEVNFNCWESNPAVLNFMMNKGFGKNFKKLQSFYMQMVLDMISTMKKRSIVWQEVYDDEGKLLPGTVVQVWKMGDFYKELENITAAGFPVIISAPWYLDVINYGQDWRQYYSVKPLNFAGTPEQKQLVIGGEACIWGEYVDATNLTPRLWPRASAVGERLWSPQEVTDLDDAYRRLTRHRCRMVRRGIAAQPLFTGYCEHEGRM

[2] = target: T2, Protein O-GlcNAcase (Homo sapiens, UniProt O60502); assay: Competitive inhibition of N-terminal His-tagged human OGA using pNP-GlcNAc as chromogenic substrate assessed as inhibition constant by measuring liberation of nitrophenol preincubated with enzyme followed by substrate addition by Dixon plot analysis
T2 sequence (O60502 whole entry): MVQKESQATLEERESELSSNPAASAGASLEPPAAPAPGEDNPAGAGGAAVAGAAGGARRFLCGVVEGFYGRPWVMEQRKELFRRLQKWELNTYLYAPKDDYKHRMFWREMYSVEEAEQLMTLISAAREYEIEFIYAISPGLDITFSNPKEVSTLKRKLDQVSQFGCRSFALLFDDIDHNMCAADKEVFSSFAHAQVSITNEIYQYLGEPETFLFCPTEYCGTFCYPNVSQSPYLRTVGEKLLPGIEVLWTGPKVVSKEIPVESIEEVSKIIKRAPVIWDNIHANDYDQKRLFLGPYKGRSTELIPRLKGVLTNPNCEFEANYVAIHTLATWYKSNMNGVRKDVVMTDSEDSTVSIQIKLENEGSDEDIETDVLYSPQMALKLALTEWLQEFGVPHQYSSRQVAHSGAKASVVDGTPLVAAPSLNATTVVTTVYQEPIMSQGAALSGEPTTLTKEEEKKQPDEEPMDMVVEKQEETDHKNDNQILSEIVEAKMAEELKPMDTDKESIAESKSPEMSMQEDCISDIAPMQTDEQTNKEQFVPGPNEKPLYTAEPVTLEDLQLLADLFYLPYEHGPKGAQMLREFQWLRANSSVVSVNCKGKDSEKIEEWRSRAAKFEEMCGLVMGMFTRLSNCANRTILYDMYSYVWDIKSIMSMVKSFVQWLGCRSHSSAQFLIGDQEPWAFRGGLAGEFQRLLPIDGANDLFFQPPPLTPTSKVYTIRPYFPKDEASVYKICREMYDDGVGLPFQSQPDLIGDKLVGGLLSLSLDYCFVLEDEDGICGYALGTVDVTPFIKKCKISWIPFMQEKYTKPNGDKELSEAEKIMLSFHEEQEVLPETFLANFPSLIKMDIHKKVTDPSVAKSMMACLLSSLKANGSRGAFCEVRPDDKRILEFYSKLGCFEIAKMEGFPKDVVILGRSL
How it was run: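 His6-tagged full-length human OGA (Rosetta(DE3), Co2+ IMAC), 33 nM. Pre-incubated with inhibitor at 37 °C in 50 mM potassium phosphate, pH 7.5, 1 ml. Started by adding pNP-GlcNAc at three concentrations. Release of p-nitrophenol followed continuously at 400 nm. Initial rates in triplicate; Ki by linear regression of Dixon plots; modality checked by Cornish-Bowden plots.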

[3] = target: T2, Protein O-GlcNAcase; assay: Inhibition of OGA (unknown origin) using pNP-O-GlcNAc as substrate assessed as inhibition constant incubated for 30 mins
[4] = target: T2, Protein O-GlcNAcase; assay: Competitive inhibition of N-terminal His-tagged human OGA using 4-Mu-GlcNAc as substrate assessed as inhibition constant by measuring liberation of […] preincubated with enzyme followed by substrate addition by Cornish-Bowden method
How it was run: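 Full-length long isoform of human OGA with an N-terminal His6 tag, expressed in E. coli Rosetta(DE3) and purified on Co2+ IMAC. 3 nM enzyme was pre-incubated at 37 °C with inhibitor (0–100 nM) in 50 mM potassium phosphate, pH 7.5. Reaction was started with 4-MU-GlcNAc at three levels. Fluorescence (ex 360, em 450) was read every 10 s for 10 min. Triplicates; Ki from Dixon plot; mode by Cornish-Bowden.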

[5] = target: T1, HEXA/HEXB; assay: Inhibition of HexA/HexB (unknown origin); format: protein assay, Homo sapiens

Structure (SMILES)	Ki [1] [nM]	Ki [2] [nM]	Ki [3] [nM]	Ki [4] [nM]	Ki [5] [nM]
CC(=O)N[C@H]1/C(=N/NC(=O)Nc2cccc3ccccc23)O[C@H](CO)[C@@H](O)[C@@H]1O	154	506			
COc1ccc(NC(=O)N/N=C2\O[C@H](CO)[C@@H](O)[C@H](O)[C@H]2NC(C)=O)cc1	413	270			
CC(=O)N[C@H]1/C(=N/O)O[C@H](CO)[C@@H](O)[C@@H]1O			1600		
CC(=O)N[C@H]1/C(=N/NC(=O)Nc2ccc3ccccc3c2)O[C@H](CO)[C@@H](O)[C@@H]1O	47			36	
CC(=O)N[C@H]1/C(=N/NC(=O)Nc2ccccc2)O[C@H](CO)[C@@H](O)[C@@H]1O	205	190			130
CC(=O)N[C@H]1/C(=N/NC(=O)Nc2ccc(C)cc2)O[C@H](CO)[C@@H](O)[C@@H]1O	332	155			
CC(=O)N[C@H]1/C(=N/NC(=O)Nc2ccc(C(F)(F)F)cc2)O[C@H](CO)[C@@H](O)[C@@H]1O	125	167			
CC(=O)N[C@H]1/C(=N/NC(=O)Nc2ccc(Cl)cc2)O[C@H](CO)[C@@H](O)[C@@H]1O	170			83	
CC(=O)N[C@H]1/C(=N/NC(=S)Nc2ccccc2)O[C@H](CO)[C@@H](O)[C@@H]1O	30000	27000			
